Data on one compound can be found in ChEMBL document CHEMBL3808357, “Discovery of N-(3-((1-Isonicotinoylpiperidin-4-yl)oxy)-4-methylphenyl)-3-(trifluoromethyl)benzamide (CHMFL-KIT-110) as a Selective, Potent, and Orally Available Type II c-KIT Kinase Inhibitor for Gastrointestinal Stromal Tumors (GISTs)” (J Med Chem, 2016).

In general, GI50 refers to the concentration giving 50% growth inhibition. What is called Cmax is the maximum level reached in the sampled fluid or tissue. As usually defined, the IC50 is the midpoint of a concentration-inhibition curve. As a reminder, the Tmax is the time at which the peak concentration occurs. By AUC(0-t) is commonly meant the area under the concentration-time curve up to a stated or last time point. The half-life is the time needed for the level to fall by half in the phase considered. The low end stands for rapid decline, the high end for slow decline.

Active and inactive are the calls of the source.

One series relates to K562. The series can be described thus: Antiproliferative activity against BCR-ABL dependent human K562 cells assessed as reduction in cell viability after 72 hrs by celltiter-glo/CCK8 assay. To be noted: K562, 72 h. The class given is functional. The method, boiled down:
(§1)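 Cells were seeded at 1 to 3 × 10⁴ cells/mL with serial compound concentrations and incubated 72 h at 37 °C, 5% CO₂. Viability was read by CellTiter-Glo luminescence or CCK-8 absorbance (450/655 nm). GI50 values are from triplicate testing. GIST-T1 and CHO were grown in DMEM/10% FBS; GIST-882, GIST-48B and MV4-11 in IMDM/10% FBS; other lines in RPMI 1640/10% FBS.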

The test system of the next series is GIST882. The series can be described thus: Induction of apoptosis in human GIST882 cells assessed as PARP cleavage up to 3 uM after 72 hrs by Western blot analysis. The class given is functional, cell-based. Background: A western blot detects proteins with antibodies after separation by electrophoresis.
A short description of series [1]: Cmax in Sprague-Dawley rat plasma at 10 mg/kg, po. On the set-up: dose 10 mg/kg, route oral. The class given is ADME, organism-based. The method, boiled down: (§2)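 Male Sprague-Dawley rats, 8 weeks old, fasted overnight, dosed iv or orally. Formulation was 5% DMSO/40% PEG400/55% saline at 1 mg/mL. Blood (~0.2 mL) was drawn from the jugular vein into heparin. Sampling: iv at 1 min to 8 h; oral at 5 min to 24 h. Plasma was separated by centrifugation at 2−8 °C and stored at −80 °C.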

In series [2] the test system is Mast/stem cell growth factor receptor Kit (Homo sapiens), P10721 [V559D,T670I]. The series can be described thus: Inhibition of Tel-fused cKIT T670I/V559D double mutant (unknown origin) transfected in mouse BAF3 cells assessed as decrease in cell proliferation after 72 hrs by celltiter-glo/CCK8 assay. The class given is cell-based. The method, boiled down:
(§3)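 Stable BaF3 lines made by retroviral transduction with mutagenized TEL-KIT MSCV vectors, puromycin selection 48 h, then gradual IL-3 withdrawal until IL-3-independent; grown in RPMI 1640 with 10% FBS. Cells at 1 to 3 × 10⁴ cells/mL exposed to a concentration series for 72 h; viability read by CellTiter-Glo luminescence or CCK-8 absorbance (450/655 nm); GI50 from triplicate testing.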
In general terms: In ATP-based viability assays light output follows the ATP content of the culture.

A short description of series [3]: Antiproliferative activity against human U937 cells assessed as reduction in cell viability after 72 hrs by celltiter-glo/CCK8 assay. The class given is functional. To be noted: U-937, 72 h. The method, boiled down:
as §1

Series [4] relates to Mast/stem cell growth factor receptor Kit (Homo sapiens), P10721 [V654A]. The series is described as follows: Inhibition of Tel-fused cKIT V654A mutant (unknown origin) transfected in mouse BAF3 cells assessed as decrease in cell proliferation after 72 hrs by celltiter-glo/CCK8 assay. The class given is cell-based. The method in brief: as §3
Sequence of Mast/stem cell growth factor receptor Kit (Homo sapiens), P10721 [V654A] (P10721 whole entry V654A, the tested form may be a part): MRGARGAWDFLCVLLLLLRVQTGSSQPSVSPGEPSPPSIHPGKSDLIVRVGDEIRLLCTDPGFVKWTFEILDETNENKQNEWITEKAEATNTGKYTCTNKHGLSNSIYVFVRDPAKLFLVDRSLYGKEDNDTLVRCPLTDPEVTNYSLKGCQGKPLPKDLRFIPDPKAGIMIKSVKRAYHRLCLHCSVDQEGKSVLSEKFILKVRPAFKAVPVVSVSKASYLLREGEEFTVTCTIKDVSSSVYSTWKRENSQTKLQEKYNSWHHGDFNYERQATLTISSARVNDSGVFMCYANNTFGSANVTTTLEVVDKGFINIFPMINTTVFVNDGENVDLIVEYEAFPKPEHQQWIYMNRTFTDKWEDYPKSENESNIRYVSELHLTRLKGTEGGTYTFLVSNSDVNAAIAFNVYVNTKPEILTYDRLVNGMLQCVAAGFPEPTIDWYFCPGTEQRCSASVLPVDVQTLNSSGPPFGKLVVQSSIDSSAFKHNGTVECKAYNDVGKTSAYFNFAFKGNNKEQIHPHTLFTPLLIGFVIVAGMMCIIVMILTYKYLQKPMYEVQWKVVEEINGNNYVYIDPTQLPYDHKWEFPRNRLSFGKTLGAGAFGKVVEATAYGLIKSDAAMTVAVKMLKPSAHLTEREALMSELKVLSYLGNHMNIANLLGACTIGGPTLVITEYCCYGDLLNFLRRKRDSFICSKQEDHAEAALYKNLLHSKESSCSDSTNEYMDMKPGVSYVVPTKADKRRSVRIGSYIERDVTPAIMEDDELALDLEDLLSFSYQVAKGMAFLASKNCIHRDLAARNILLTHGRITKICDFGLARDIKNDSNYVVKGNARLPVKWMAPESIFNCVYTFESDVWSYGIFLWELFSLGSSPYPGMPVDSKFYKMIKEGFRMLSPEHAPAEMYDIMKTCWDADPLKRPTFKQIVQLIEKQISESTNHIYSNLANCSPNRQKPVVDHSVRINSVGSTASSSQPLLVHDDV
For series [5], the target named is Platelet-derived growth factor receptor beta (Homo sapiens, UniProt P09619). The series is described as follows: Inhibition of N-terminal GST-tagged recombinant human PDGFRbeta (amino acids 557-end) expressed in baculovirus infected insect Sf9 cells using Poly(4:1 Glu, Tyr) peptide as substrate after 1 hr by promega ADP-glo assay. The method, boiled down: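 ADP-Glo luminescence assay. PDGFRβ (10 ng/μL, 9 μL) with poly(Glu4,Tyr1) substrate (0.4 μg/μL) and 100 μM ATP, serially diluted inhibitor, 1 h at 37 °C. ADP-Glo reagent was added for 40 min, then detection reagent for 30 min. IC50 was taken from the dose−response fit.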
Sequence of Platelet-derived growth factor receptor beta (P09619 whole entry, the tested form may be a part): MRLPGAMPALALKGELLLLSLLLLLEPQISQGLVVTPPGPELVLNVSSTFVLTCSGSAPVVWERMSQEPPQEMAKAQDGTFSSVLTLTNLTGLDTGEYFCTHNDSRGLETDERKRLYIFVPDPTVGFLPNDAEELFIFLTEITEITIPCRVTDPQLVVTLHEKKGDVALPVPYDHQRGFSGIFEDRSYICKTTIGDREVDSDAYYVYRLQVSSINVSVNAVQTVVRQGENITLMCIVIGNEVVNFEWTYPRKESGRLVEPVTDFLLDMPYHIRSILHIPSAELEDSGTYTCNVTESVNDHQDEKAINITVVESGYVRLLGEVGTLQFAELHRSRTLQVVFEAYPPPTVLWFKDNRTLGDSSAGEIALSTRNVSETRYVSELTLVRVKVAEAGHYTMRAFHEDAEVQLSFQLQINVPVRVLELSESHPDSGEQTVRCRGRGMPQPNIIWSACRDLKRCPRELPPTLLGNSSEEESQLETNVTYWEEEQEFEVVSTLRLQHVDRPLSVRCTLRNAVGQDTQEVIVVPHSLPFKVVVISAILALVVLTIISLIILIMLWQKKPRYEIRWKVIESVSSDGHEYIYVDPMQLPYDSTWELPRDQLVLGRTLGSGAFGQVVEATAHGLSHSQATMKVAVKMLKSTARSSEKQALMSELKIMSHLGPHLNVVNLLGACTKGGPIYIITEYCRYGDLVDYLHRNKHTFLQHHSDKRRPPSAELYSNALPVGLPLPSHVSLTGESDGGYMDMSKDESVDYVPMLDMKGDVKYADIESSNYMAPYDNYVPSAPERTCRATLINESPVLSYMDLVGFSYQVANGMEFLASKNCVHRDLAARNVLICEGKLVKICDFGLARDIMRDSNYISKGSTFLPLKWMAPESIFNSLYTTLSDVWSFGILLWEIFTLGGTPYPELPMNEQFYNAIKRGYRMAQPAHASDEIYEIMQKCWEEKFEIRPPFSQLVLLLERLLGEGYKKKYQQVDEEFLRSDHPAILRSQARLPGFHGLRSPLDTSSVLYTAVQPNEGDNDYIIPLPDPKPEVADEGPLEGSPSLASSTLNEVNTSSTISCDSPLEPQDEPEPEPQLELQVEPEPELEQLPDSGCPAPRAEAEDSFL
Background: ADP-Glo turns the ADP formed in a reaction into a luminescent signal.

The nature of series [6]: Antiproliferative activity against cKIT dependent human GISTT1 cells assessed as reduction in cell viability after 72 hrs by celltiter-glo/CCK8 assay. The class given is functional. To be noted: GISTT1, 72 h. The method in brief: as §1
Series [7] in a line: Apparent clearance in Sprague-Dawley rat plasma at 1 mg/kg, iv. To be noted: read-out: CL(app) (converted). The class given is ADME, organism-based. The method, boiled down:
as §2

Series [8] deals with Mast/stem cell growth factor receptor Kit (Homo sapiens) (UniProt P10721). The series can be described thus: Inhibition of cKIT in human GISTT1 cells assessed as suppression of STAT5 phosphorylation at Y694 up to 10 uM after 2 hrs by Western blot analysis. The class given is cell-based.
Sequence of Mast/stem cell growth factor receptor Kit (Homo sapiens) (P10721 whole entry): as the sequence (P10721 whole entry V654A, the tested form may be a part) above, with A654V counted along it
A short description of series [9]: Tmax in Sprague-Dawley rat plasma at 1 mg/kg, iv. The class given is ADME, organism-based. The method in brief:
(§4)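 Male Sprague–Dawley rats, 8 weeks old, six in total, fasted overnight; compound dissolved in 5% DMSO/40% PEG400/55% saline (1 mg/mL dosing solution), given iv or orally. About 0.2 mL jugular blood taken with heparin at 1 min–8 h (iv) or 5 min–24 h (oral); plasma separated at 2–8 °C and stored at −80 °C before analysis.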

The test system of another series is GISTT1. The series can be described thus: Induction of apoptosis in human GISTT1 cells assessed as PARP cleavage up to 3 uM after 48 hrs by Western blot analysis. The class given is functional, cell-based.
Series [10] in a line: Tmax in Sprague-Dawley rat plasma at 10 mg/kg, po. The class given is ADME, organism-based. The method in brief:
as §4

The nature of series [11]: AUC(0 to t) in Sprague-Dawley rat plasma at 1 mg/kg, iv. The class given is ADME, organism-based. The method, boiled down:
as §2

A short description of series [12]: Cell cycle arrest in human GIST48B cells at 0.3 to 3 uM after 24 hrs by propidium iodide/RNase staining based flow cytometric analysis. The class given is functional. The method, boiled down:
(§5)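 Cells were then fixed in 70% cold ethanol at −20 °C overnight, stained with PI/RNase buffer and analysed by flow cytometry.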

The target in series [13] is Mast/stem cell growth factor receptor Kit (Homo sapiens) (UniProt P10721). The series is described as follows: Inhibition of cKIT autophosphorylation at Y823 in human GIST882 cells up to 10 uM after 2 hrs by Western blot analysis. The class given is cell-based.
A short description of series [14]: Half life in Sprague-Dawley rat plasma at 10 mg/kg, po. The class given is ADME, organism-based. The method in brief: as §2
Series [15] addresses Mast/stem cell growth factor receptor Kit (Homo sapiens) (UniProt P10721). The series can be described thus: Inhibition of cKIT in human GISTT1 cells assessed as suppression of ERK phosphorylation at T202/Y204 up to 10 uM after 2 hrs by Western blot analysis. The class given is cell-based.
Series [16] is described as follows: Antiproliferative activity against human BCR-ABL dependent MEG01 cells assessed as reduction in cell viability after 72 hrs by celltiter-glo/CCK8 assay. The class given is functional. To be noted: MEG-01, 72 h.
A short description of series [17]: Cell cycle arrest in human GIST882 cells at 0.3 to 3 uM after 48 hrs by propidium iodide/RNase staining based flow cytometric analysis. The class given is functional. The method in brief: as §5
The subject of series [18] is Mast/stem cell growth factor receptor Kit (Homo sapiens), P10721 [D816V]. The series can be described thus: Inhibition of Tel-fused cKIT D816V mutant (unknown origin) transfected in mouse BAF3 cells assessed as decrease in cell proliferation after 72 hrs by celltiter-glo/CCK8 assay. The class given is cell-based. The method, boiled down:
as §3

Series [19] is described as follows: Antitumor activity against human GISTT1 cells xenografted in nu/nu mouse assessed as tumor growth inhibition at 100 mg/kg/day administered through oral gavage after 21 days. The class given is functional. To be noted: 504 h, read-out: TGI. The method, boiled down: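 Female nu/nu mice, 6 weeks old, received 5 × 10⁶ GIST-T1 cells in PBS/Matrigel (1:1) subcutaneously in the right flank. At 100−200 mm³, six mice per group were dosed daily by oral gavage at 25, 50 or 100 mg/kg/d in 0.5% methylcellulose/0.4% Tween80, or vehicle. Tumor volume was taken as (W²×L)/2, with body weight and tumor measured daily. Tumors were stained for Ki67 (IHC, 1:50 antibody) and by TUNEL.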

Series [20] deals with Mast/stem cell growth factor receptor Kit (Homo sapiens) (UniProt P10721). The series can be described thus: Inhibition in cKIT autophosphorylation at Y703 in human GISTT1 cells up to 10 uM after 2 hrs by Western blot analysis. The class given is cell-based. The method, boiled down: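 Cells were washed in cold PBS, lysed in RIPA and immunoblotted for phospho and total proteins, including pPDGFRα Y849/PDGFRβ Y857 and β-actin.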

A short description of series [21]: Antiproliferative activity against human GIST48B cells assessed as reduction in cell viability after 72 hrs by celltiter-glo/CCK8 assay. The class given is functional. The method in brief: as §1

Sequence of Mast/stem cell growth factor receptor Kit (Homo sapiens), P10721 [D816V] (P10721 whole entry D816V, the tested form may be a part): as the sequence (P10721 whole entry V654A, the tested form may be a part) above, with A654V, D816V counted along it
Sequence of Mast/stem cell growth factor receptor Kit (Homo sapiens), P10721 [V559D,T670I] (P10721 whole entry V559D/T670I, the tested form may be a part): as the sequence (P10721 whole entry V654A, the tested form may be a part) above, with V559D, A654V, T670I counted along it

As to `Cc1ccc(NC(=O)c2cccc(C(F)(F)F)c2)cc1OC1CCN(C(=O)c2ccncc2)CC1`, the GI50 was greater than 10 µM in the series with K562; 5.31 µM in series [2]; greater than 10 µM in series [3]; 1.03 µM in series [4]; 0.021 µM in series [6]; 7.43 µM in series [16]. Moreover, the GI50 in [18] and in series [21] was greater than 10 µM in each case. Besides, the outcome (in the series on GIST882; in the series on GISTT1; in [17]) was Active. This compound also gave a Cmax in series [1] of 125 ng/mL. In addition, in series [5], the half-inhibitory concentration (IC50) turned out to be 0.12 µM. Besides, the clearance in [7] was 83.1 mL/min/kg. The inhibition entry in series [8], in series [13], in [15] and in series [20] was “Active” each time. For the same compound, the Tmax was found to be 1.02 min in series [9] and 30 min in series [10]. The compound also returned an area under the curve AUC(0-t) in series [11] of 198 ng·h/mL. For the same compound, the result in series [12] was inactive. In series [14], the half-life is 247 min. Further, the inhibition in vivo at 100 mg/kg/day in series [19] was 49%.
